From ChEMBL document CHEMBL1955801, “Synthesis, biological evaluation and molecular investigation of fluorinated peroxisome proliferator-activated receptors α/γ dual agonists” (Bioorg Med Chem, 2012)
pEC50: −log10 of the molar value. Active and inactive are the calls of the source. The calls are words filed in the database; no cut-off is given here.

Key:
[1] = molecular target: T1, Peroxisome proliferator-activated receptor alpha (Homo sapiens, UniProt Q07869); assay: Agonist activity at GAL4-tagged human PPARalpha ligand binding domain expressed in HepG2 cells assessed as transactivation after 20 hrs by beta-galactosidase reporter gene assay; assay type: cell-based
T1 sequence (Q07869 whole entry): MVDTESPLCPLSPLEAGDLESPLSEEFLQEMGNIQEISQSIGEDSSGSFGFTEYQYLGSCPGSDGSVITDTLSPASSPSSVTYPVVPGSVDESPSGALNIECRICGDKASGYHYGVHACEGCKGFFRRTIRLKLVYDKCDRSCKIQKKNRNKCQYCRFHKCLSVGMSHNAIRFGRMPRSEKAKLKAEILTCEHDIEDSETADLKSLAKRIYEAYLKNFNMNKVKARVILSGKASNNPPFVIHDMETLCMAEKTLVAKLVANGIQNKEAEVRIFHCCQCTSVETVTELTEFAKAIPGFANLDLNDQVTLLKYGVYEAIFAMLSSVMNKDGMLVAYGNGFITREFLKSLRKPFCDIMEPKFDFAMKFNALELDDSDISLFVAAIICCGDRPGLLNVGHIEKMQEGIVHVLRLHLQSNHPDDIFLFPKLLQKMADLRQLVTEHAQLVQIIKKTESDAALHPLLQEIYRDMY
How it was run: (§1)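 HepG2 cells were grown in MEM with 10% heat-inactivated FBS and penicillin/streptomycin at 37 °C in 5% CO2. They were seeded at 10^5 cells/well in triplicate and calcium-phosphate transfected 24 h later with GAL4-PPARα LBD (30 ng), pGAL5TKpGL3 luciferase reporter (100 ng) and pCMVβgal (250 ng). Ligands were applied for 20 h. Luciferase was read with β-galactosidase measured alongside. Experiments were repeated at least twice.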

[2] = molecular target: T2, Peroxisome proliferator-activated receptor gamma (Homo sapiens, UniProt P37231); assay: Agonist activity at GAL4-tagged human PPARgamma ligand binding domain expressed in HepG2 cells assessed as transactivation after 20 hrs by beta-galactosidase reporter gene assay; assay type: cell-based
T2 sequence (P37231 whole entry): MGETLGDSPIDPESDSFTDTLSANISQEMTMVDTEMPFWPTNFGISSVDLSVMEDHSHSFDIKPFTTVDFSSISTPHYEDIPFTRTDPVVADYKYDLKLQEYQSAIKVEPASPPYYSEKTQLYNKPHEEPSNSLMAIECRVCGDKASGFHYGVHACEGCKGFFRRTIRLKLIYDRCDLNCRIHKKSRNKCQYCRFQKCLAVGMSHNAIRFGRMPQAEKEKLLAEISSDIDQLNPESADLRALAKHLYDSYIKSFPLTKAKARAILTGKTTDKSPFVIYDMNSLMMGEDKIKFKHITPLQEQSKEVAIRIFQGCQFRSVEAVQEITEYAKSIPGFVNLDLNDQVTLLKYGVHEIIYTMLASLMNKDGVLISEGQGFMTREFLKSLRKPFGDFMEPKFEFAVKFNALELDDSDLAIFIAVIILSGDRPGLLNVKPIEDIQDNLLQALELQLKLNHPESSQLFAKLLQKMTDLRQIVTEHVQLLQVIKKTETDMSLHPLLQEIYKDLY

[3] = molecular target: T3, Peroxisome proliferator-activated receptor alpha (Homo sapiens) (UniProt Q07869); assay: Agonist activity at GAL4-tagged human PPARalpha ligand binding domain expressed in HepG2 cells assessed as transactivation after 20 hrs by beta-galactosidase reporter gene assay relative to Wy-14643; assay type: cell-based
T3 sequence (whole entry): T1 sequence (Q07869 whole entry)
How it was run: as §1, with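 “alongside. Wy-14,643 was the reference.” for “alongside.”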

[4] = molecular target: T4, Peroxisome proliferator-activated receptor gamma (Homo sapiens) (UniProt P37231); assay: Agonist activity at GAL4-tagged human PPARgamma ligand binding domain expressed in HepG2 cells assessed as transactivation after 20 hrs by beta-galactosidase reporter gene assay relative to pioglitazone; assay type: cell-based
T4 sequence (whole entry): T2 sequence (P37231 whole entry)
How it was run: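 HepG2 cells were cultured in MEM with 10% heat-inactivated FBS at 37 °C in 5% CO2 and seeded at 10^5 cells/well in triplicate. After 24 h they were calcium-phosphate transfected with GAL4-PPARγ LBD (30 ng), pGAL5TKpGL3 luciferase reporter (100 ng) and pCMVβgal (250 ng). Cells were treated with ligands for 20 h. Luciferase and β-galactosidase activities were measured in extracts. Pioglitazone was the reference. Experiments were run at least twice.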

[5] = molecular target: T1, Peroxisome proliferator-activated receptor alpha; assay: Agonist activity at GAL4-tagged human PPARalpha ligand binding domain expressed in HepG2 cells assessed as transactivation at 5 to 10 uM after 20 hrs by beta-galactosidase reporter gene assay; assay type: cell-based
[6] = molecular target: T3, Peroxisome proliferator-activated receptor alpha (Homo sapiens); conditions: HepG2, 5 to 10 uM
[7] = molecular target: T2, Peroxisome proliferator-activated receptor gamma; assay: Agonist activity at GAL4-tagged human PPARgamma ligand binding domain expressed in HepG2 cells assessed as transactivation at 5 to 10 uM after 20 hrs by beta-galactosidase reporter gene assay; assay type: cell-based
[8] = molecular target: T4, Peroxisome proliferator-activated receptor gamma (Homo sapiens); conditions: HepG2, 5 to 10 uM

Row | Compound | pEC50 [1] | pEC50 [2] | Emax [3] | Emax [4] | EC50 [5] | Emax [6] | EC50 [7] | Emax [8]
1 | O=C(O)C(Cc1ccccc1)Oc1ccc(Cl)c(C(F)(F)F)c1 (stereo not given) | 5.60 | 5.24 | 59% | 21% |  |  |  | 
2 | O=C(O)C(Oc1ccc(Cl)cc1F)c1ccc(Cl)cc1 (stereo not given) | 4.99 | 4.79 | 38% | 24% |  |  |  | 
3 | O=C(O)[C@H](Cc1ccccc1)Oc1ccc(Cl)cc1F | 5.66 | 5.60 | 101% | 84% |  |  |  | 
4 | O=C(O)C(Cc1ccccc1)Oc1ccc(Cl)c(F)c1 (stereo not given) | 5.19 | 4.85 | 51% | 40% |  |  |  | 
5 | O=C(O)C(Cc1cccc(F)c1)Oc1ccc(Cl)cc1 (racemic) | 5.29 | 5.46 | 65% | 52% |  |  |  | 
6 | O=C(O)C(Cc1ccccc1)Oc1cccc(F)c1 (racemic) | 4.68 | 4.39 | 57% | 33% |  |  |  | 
7 | O=C(O)[C@H](Cc1ccccc1)Oc1ccc(C(F)(F)F)cc1 |  |  | 81% | 59% |  |  |  | 
8 | O=C(O)C(Cc1ccccc1F)Oc1ccc(Cl)cc1 (racemic) | 5.18 | 5.31 | 66% | 59% |  |  |  | 
9 | O=C(O)C(Cc1ccc(F)cc1)Oc1ccc(Cl)cc1 (racemic) | 5.27 | 5.28 | 66% | 57% |  |  |  | 
10 | O=C(O)[C@H](Cc1ccccc1)Oc1cccc(C(F)(F)F)c1 | 5.01 | 4.80 | 71% | 44% |  |  |  | 
11 | O=C(O)C(Cc1ccc(Cl)cc1)Oc1ccc(Cl)cc1F (racemic) | 5.85 | 6.05 | 76% | 69% |  |  |  | 
12 | O=C(O)C(Oc1ccc(Cl)cc1F)c1ccccc1 (stereo not given) | 4.72 | 4.49 | 88% | 11% |  |  |  | 
13 | CCc1ccc(CCOc2ccc(CC3SC(=O)NC3=O)cc2)nc1 (stereo not given) [PIOGLITAZONE] |  |  |  |  | Not Active | inactive |  | 
14 | O=C(O)C(Cc1ccccc1)Oc1ccccc1F (racemic) | 4.65 | 4.72 | 36% | 26% |  |  |  | 
15 | O=C(O)[C@H](Cc1ccc(Cl)cc1)Oc1ccc(Cl)cc1F | 6.00 | 6.30 | 76% | 70% |  |  |  | 
16 | O=C(O)C(Oc1cccc(C(F)(F)F)c1)c1ccc(Cl)cc1 (stereo not given) |  | 5.00 |  | 13% | Not Active | inactive |  | 
17 | O=C(O)[C@H](Cc1ccccc1)Oc1ccc(F)cc1 | 4.61 | 4.45 | 55% | 58% |  |  |  | 
18 | O=C(O)C(Cc1cccc(F)c1)Oc1ccccc1C(F)(F)F (racemic) |  | 4.94 |  | 20% | Not Active |  |  | 
19 | Cc1cccc(Nc2cc(Cl)nc(SCC(=O)O)n2)c1C [PIRINIXIC ACID] |  |  |  |  |  |  | Not Active | inactive
20 | O=C(O)[C@H](Cc1ccccc1)Oc1ccc(Cl)cc1 | 5.31 | 5.02 | 90% | 77% |  |  |  | 
21 | O=C(O)C(Cc1ccccc1)Oc1ccccc1C(F)(F)F (racemic) |  | 4.52 |  | 13% | Not Active |  |  | 
22 | O=C(O)C(Cc1cccc(F)c1)Oc1ccc(Cl)cc1F (racemic) | 5.35 | 5.62 | 101% | 83% |  |  |  | 
